Experimental data taken from ChEMBL document CHEMBL1155278, “3,4-Diaryl-isoxazoles and -imidazoles as potent dual inhibitors of p38alpha mitogen activated protein kinase and casein kinase 1delta” (J Med Chem, 2009).
pIC50: −log10 of the molar value.

Experiments:
[1] = molecular target: Aurora kinase B (Homo sapiens) (UniProt Q96GD4); assay: Inhibition of Aurora B assessed as residual activity at 10 uM by Cherenkov counting relative to control in presence of 20 uM ATP
How it was run: (§1)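 Single-point profiling at 10 µM in a panel of 78 protein kinases. Kinase activity is expressed as a percentage relative to control assays without compound.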

[2] = molecular target: T1, Serine/threonine-protein kinase Nek2 (Homo sapiens) (UniProt P51955); assay: Inhibition of NEK2a assessed as residual activity at 10 uM by Cherenkov counting relative to control in presence of 50 uM ATP
T1 sequence (whole entry): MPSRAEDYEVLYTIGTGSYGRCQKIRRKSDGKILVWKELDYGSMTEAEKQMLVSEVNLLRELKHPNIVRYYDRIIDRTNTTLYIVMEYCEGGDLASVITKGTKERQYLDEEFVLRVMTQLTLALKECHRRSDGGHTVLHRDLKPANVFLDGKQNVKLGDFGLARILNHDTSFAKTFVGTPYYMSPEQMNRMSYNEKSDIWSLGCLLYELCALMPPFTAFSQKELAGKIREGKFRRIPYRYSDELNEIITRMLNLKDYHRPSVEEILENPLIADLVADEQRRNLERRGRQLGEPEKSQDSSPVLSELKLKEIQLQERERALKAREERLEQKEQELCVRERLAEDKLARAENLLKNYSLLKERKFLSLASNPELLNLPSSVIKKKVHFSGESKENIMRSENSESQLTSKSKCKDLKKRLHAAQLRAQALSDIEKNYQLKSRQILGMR

[3] = molecular target: Serine/threonine-protein kinase N2 (Homo sapiens) (UniProt Q16513); assay: Inhibition of PRK2 assessed as residual activity at 10 uM by Cherenkov counting relative to control in presence of 5 uM ATP
How it was run: (§2)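 Single-concentration profiling at 10 μM in a 78-kinase panel. Kinase activity is expressed as a percentage of control assays run without compound.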

[4] = molecular target: Tyrosine-protein kinase SYK (Homo sapiens) (UniProt P43405); assay: Inhibition of SYK assessed as residual activity at 10 uM by Cherenkov counting relative to control in presence of 20 uM ATP; how it was run: as §2
[5] = molecular target: Casein kinase I isoform delta (Rattus norvegicus, UniProt Q06486); assay: Inhibition of GST-fused rat CK1delta by Cherenkov counting in presence of 20 uM ATP
[6] = molecular target: Myosin light chain kinase, smooth muscle (Homo sapiens) (UniProt Q15746); assay: Inhibition of smooth muscle MLCK assessed as residual activity at 10 uM by Cherenkov counting relative to control in presence of 50 uM ATP; how it was run: as §2
[7] = molecular target: Tyrosine-protein kinase CSK (Homo sapiens) (UniProt P41240); assay: Inhibition of CSK assessed as residual activity at 10 uM by Cherenkov counting relative to control in presence of 20 uM ATP; how it was run: as §1
[8] = molecular target: T2, MAP kinase-activated protein kinase 5 (Homo sapiens) (UniProt Q8IW41); assay: Inhibition of PRAK assessed as residual activity at 10 uM by Cherenkov counting relative to control in presence of 20 uM ATP; how it was run: as §2
T2 sequence (whole entry): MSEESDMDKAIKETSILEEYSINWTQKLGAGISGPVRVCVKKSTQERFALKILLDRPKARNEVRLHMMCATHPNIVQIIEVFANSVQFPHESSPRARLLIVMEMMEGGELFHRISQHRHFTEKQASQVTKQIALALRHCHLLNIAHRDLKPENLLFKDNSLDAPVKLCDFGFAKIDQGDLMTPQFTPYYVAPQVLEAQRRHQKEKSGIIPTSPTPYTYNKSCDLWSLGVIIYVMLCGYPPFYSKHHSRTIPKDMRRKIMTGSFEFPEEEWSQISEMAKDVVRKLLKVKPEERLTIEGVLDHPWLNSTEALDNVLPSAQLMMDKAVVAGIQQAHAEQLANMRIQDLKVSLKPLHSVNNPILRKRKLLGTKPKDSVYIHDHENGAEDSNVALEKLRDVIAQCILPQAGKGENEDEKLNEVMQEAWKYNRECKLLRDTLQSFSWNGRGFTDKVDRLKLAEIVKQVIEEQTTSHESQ

[9] = molecular target: Calcium/calmodulin-dependent protein kinase type 1 (Homo sapiens) (UniProt Q14012); assay: Inhibition of CAMK1 assessed as residual activity at 10 uM by Cherenkov counting relative to control in presence of 50 uM ATP; how it was run: as §1
[10] = molecular target: Cyclin-dependent kinase 2/cyclin A (Homo sapiens) (UniProt P24941+P20248+P78396); assay: Inhibition of CDK2/cyclin A assessed as residual activity at 10 uM by Cherenkov counting relative to control in presence of 20 uM ATP; assay type: protein-complex assay; how it was run: as §1
[11] = molecular target: Dual specificity tyrosine-phosphorylation-regulated kinase 1A (Homo sapiens) (UniProt Q13627); assay: Inhibition of DYRK1A assessed as residual activity at 0.1 uM by Cherenkov counting relative to control in presence of 50 uM ATP
How it was run: (§3)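 Single-concentration screen at 0.1 µM across a panel of 76 protein kinases. Each kinase was run at an ATP concentration approximating its ATP Km. Results are % mean residual activity versus control assays without compound (n = 3 ± SD).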

[12] = molecular target: Mitogen-activated protein kinase 14 (Homo sapiens, UniProt Q16539); assay: Inhibition of p38alpha assessed as residual activity at 0.1 uM by Cherenkov counting relative to control
How it was run: (§4)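 Single-concentration screen at 0.1 μM in a 76-kinase panel. ATP for each kinase was set near its Km for ATP. Residual activity is given as a percentage of control assays without compound, mean of n = 3 ± SD.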

[13] = molecular target: Insulin receptor-related protein (Homo sapiens) (UniProt P14616); assay: Inhibition of IRR assessed as residual activity at 0.1 uM by Cherenkov counting relative to control in presence of 5 uM ATP
How it was run: (§5)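 Single-concentration selectivity screen at 0.1 μM against a panel of 76 protein kinases. Each kinase was run at an ATP level approximating its Km for ATP. Output is mean residual activity as % of the control assay without compound, n = 3 ± SD.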

[14] = molecular target: MAP kinase-activated protein kinase 2 (Homo sapiens) (UniProt P49137); assay: Inhibition of MAPKAPK2 assessed as residual activity at 0.1 uM by Cherenkov counting relative to control in presence of 20 uM ATP; how it was run: as §5
[15] = molecular target: Mitogen-activated protein kinase 1 (Homo sapiens) (UniProt P28482); assay: Inhibition of ERK2 assessed as residual activity at 0.1 uM by Cherenkov counting relative to control; how it was run: as §3
[16] = molecular target: Tyrosine-protein kinase Yes (Homo sapiens) (UniProt P07947); assay: Inhibition of YES1 at 0.1 uM by Cherenkov counting in presence of 20 uM ATP; how it was run: as §4
[17] = Selectivity ratio of IC50 for recombinant CK1epsilon to IC50 for GST-fused rat CK1delta
[18] = molecular target: Serine/threonine-protein kinase N2 (Homo sapiens) (UniProt Q16513); assay: Inhibition of PRK2 assessed as residual activity at 0.1 uM by Cherenkov counting relative to control in presence of 5 uM ATP; how it was run: as §4
[19] = Inhibition of PHK assessed as residual activity at 0.1 uM by Cherenkov counting relative to control; how it was run: as §5

Chain of Serine/threonine-protein kinase N2 (Homo sapiens) (Q16513 whole entry, looked up): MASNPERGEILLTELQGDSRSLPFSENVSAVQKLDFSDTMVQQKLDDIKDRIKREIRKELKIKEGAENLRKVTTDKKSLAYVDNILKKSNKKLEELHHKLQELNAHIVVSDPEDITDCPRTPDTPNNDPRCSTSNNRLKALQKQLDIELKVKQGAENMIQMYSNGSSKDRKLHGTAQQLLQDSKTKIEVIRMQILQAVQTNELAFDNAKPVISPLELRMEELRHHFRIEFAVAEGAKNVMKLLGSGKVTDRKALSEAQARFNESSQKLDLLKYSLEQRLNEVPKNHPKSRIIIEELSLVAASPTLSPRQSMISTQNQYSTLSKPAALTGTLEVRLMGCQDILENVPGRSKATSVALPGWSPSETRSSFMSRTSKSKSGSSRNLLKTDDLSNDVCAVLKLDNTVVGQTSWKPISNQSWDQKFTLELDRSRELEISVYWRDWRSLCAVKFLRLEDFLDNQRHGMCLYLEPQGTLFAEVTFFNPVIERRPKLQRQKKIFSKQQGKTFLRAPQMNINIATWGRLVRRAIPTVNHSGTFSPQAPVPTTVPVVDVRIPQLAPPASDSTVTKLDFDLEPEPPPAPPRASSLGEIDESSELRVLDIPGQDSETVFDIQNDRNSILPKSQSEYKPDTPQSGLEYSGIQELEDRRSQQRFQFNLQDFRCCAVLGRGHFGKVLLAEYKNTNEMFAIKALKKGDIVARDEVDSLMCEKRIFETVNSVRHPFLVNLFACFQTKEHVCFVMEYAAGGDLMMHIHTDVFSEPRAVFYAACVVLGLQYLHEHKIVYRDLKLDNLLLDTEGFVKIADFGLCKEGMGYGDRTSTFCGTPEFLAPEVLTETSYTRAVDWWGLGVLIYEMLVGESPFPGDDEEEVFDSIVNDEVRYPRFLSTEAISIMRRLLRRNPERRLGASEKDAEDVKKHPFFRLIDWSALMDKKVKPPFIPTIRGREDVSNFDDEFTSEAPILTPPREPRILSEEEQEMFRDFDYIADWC
Chain of Casein kinase I isoform delta (Q06486 whole entry, the tested form may be a part, canonical isoform): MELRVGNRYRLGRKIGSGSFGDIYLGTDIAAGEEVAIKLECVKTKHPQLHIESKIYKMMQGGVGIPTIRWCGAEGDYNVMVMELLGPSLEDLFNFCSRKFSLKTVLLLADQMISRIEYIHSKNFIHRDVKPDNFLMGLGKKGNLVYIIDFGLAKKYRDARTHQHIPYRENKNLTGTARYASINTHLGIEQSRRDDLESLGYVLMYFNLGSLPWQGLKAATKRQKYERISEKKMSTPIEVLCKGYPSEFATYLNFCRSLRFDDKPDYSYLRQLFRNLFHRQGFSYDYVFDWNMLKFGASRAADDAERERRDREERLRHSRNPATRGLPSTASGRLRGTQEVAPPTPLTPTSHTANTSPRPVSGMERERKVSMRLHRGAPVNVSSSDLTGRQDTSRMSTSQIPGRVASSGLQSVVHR
Chain of Mitogen-activated protein kinase 1 (Homo sapiens) (P28482 whole entry): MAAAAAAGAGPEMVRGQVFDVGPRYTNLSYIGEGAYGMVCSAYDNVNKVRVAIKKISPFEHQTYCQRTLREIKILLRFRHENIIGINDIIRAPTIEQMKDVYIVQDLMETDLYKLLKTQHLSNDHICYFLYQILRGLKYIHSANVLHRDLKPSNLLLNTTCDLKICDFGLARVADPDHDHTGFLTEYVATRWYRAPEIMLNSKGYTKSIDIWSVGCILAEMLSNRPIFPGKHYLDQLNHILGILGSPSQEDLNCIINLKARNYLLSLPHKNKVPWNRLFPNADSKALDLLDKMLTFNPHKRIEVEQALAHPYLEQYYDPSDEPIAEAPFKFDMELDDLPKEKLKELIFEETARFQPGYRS
Chain of Insulin receptor-related protein (Homo sapiens) (P14616 27-742 limits assumed): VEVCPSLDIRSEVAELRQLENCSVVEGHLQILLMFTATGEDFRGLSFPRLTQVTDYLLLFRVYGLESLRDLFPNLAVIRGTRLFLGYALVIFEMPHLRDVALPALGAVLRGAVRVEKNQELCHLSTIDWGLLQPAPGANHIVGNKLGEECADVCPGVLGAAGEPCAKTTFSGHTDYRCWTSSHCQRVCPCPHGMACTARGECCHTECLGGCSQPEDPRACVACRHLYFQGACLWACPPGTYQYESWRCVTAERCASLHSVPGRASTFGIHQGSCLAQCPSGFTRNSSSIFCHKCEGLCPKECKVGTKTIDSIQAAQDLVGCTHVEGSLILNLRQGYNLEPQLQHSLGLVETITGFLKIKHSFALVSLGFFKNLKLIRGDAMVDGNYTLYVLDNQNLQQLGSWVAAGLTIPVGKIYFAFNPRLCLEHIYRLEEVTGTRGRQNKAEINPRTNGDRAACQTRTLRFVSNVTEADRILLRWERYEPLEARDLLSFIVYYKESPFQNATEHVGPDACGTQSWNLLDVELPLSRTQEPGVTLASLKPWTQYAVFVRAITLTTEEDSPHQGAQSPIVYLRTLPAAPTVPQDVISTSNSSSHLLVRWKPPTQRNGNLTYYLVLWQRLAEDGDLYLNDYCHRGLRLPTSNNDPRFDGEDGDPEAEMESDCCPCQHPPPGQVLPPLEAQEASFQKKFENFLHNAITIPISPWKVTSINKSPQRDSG
Chain of Insulin receptor-related protein (Homo sapiens) (P14616 747-1297 limits assumed): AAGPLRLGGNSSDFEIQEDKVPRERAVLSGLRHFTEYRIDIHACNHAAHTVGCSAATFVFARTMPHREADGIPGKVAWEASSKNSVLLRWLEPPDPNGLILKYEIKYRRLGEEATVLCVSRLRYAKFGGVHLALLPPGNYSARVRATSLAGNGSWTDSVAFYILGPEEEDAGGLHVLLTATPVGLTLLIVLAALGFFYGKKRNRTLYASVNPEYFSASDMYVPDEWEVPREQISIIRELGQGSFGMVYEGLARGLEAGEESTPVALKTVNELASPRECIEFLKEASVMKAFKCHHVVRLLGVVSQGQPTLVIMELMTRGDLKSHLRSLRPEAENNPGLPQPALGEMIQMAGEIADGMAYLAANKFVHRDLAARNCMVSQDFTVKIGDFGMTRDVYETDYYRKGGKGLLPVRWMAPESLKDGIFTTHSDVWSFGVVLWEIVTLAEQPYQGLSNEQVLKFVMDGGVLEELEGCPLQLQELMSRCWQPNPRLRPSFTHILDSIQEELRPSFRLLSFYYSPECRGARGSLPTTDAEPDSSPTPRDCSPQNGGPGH
Chain of Aurora kinase B (Homo sapiens) (Q96GD4 whole entry): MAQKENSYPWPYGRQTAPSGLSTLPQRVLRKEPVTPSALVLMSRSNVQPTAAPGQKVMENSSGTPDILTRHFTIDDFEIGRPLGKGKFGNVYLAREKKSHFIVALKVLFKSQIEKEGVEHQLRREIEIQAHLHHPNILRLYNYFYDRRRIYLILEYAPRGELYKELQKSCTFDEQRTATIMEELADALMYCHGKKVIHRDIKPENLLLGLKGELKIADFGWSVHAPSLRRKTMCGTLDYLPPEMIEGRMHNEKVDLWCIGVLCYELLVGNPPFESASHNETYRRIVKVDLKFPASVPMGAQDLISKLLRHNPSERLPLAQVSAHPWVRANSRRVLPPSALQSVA
Chain of Tyrosine-protein kinase Yes (Homo sapiens) (P07947 2-543 limits assumed): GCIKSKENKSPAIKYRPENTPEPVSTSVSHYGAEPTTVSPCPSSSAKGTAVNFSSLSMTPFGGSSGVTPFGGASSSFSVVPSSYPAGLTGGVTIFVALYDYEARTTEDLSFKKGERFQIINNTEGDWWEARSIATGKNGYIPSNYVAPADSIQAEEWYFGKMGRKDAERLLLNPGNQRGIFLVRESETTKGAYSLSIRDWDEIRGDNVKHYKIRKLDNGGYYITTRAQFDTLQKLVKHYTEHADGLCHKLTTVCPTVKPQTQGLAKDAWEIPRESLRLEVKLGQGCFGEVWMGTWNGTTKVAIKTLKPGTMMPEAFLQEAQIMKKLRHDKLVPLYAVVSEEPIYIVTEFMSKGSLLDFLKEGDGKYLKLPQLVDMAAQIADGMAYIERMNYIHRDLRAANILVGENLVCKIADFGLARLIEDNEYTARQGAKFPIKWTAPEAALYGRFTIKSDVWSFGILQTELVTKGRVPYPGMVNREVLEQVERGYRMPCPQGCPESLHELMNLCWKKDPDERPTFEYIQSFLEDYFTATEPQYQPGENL
Chain of MAP kinase-activated protein kinase 2 (Homo sapiens) (P49137 whole entry, looked up): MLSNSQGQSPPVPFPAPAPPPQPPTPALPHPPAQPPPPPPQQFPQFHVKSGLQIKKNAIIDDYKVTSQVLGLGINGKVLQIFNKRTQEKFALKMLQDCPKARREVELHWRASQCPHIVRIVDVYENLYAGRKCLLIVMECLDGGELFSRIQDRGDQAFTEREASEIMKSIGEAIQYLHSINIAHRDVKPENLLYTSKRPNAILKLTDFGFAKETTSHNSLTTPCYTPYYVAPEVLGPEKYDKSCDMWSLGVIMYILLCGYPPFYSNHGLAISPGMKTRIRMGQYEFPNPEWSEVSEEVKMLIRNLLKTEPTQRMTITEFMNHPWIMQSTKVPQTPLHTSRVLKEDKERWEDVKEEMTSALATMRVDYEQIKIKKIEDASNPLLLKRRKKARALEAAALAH
Chain of Tyrosine-protein kinase CSK (Homo sapiens) (P41240 2-450 limits assumed): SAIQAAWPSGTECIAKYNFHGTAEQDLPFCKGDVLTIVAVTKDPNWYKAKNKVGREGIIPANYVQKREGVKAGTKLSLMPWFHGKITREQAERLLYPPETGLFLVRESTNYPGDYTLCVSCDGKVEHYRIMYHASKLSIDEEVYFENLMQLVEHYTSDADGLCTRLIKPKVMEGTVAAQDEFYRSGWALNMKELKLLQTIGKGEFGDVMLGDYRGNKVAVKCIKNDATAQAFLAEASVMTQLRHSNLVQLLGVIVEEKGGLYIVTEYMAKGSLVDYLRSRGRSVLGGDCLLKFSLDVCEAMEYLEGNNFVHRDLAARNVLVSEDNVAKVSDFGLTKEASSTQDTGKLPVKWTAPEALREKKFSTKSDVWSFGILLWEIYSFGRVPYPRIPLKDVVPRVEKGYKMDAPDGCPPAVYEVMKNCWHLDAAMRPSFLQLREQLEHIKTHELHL

Activity [1]	Activity [2]	Activity [3]	Activity [4]	pIC50 [5]	Activity [6]	Activity [7]	Activity [8]	Activity [9]	Activity [10]	Activity [11]	Activity [12]	Activity [13]	Activity [14]	Activity [15]	inhibition [16]	Ratio IC50 [17]	Activity [18]	Activity [19]	SMILES
101%	98%	88%	131%	6.64	99%	87%	88%	75%	96%	–	–	–	–	–	–	–	–	–	CC(C)c1onc(-c2ccc(F)cc2)c1-c1ccncc1
22%	96%	98%	114%	–	110%	95%	98%	76%	98%	–	–	–	–	–	–	–	–	–	CC(C)c1noc(-c2ccc(F)cc2)c1-c1ccncc1
–	–	–	–	8.30	–	–	–	–	–	78%	3%	61%	82%	91%	76%	15	95%	99%	COc1ccc(/C=C/C(=O)Nc2cc(-c3[nH]c(SC)nc3-c3ccc(F)cc3)ccn2)c(OC)c1
–	–	–	–	7.96	–	–	–	–	–	86%	5%	83%	78%	93%	86%	41	96%	102%	COc1ccc(/C=C/C(=O)Nc2cc(-c3[nH]c([S+](C)[O-])nc3-c3ccc(F)cc3)ccn2)c(OC)c1 (centres undefined)
